The source of these data is ChEMBL document CHEMBL1938387 (J Med Chem, 2011).

The source made the active and inactive calls. The calls are words filed in the database; no cut-off is given here.

Data set [1] deals with MKN-45. The experiment in a line: Growth inhibition of human MKN45 cells after 72 hrs by methylene blue assay. The format is functional, cell-based. Conditions: MKN-45, 72 h. In a few lines: (§1)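 HT29, KB and MKN45 cells grown in DMEM, MEM or RPMI 1640 with 10% FBS at 37 °C in 5% CO2. Seeded at 8000−20000 cells/mL/well and allowed to adhere overnight. Exposed to various drug concentrations for 72 h, then methylene blue stain extracted with 1% N-lauroylsarcosine and A595 read. IC50 taken relative to untreated cells; means and standard errors, ≥3 independent experiments in duplicate.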

Data set [2] relates to HT-29. The data set can be described thus: Growth inhibition of human HT-29 cells after 72 hrs by methylene blue assay. The format is functional, cell-based. Conditions: HT-29, 72 h. The gist of the method:
as §1

Data set [3] has as its system KB. The data set can be described thus: Growth inhibition of human KB cells after 72 hrs by methylene blue assay. It counts as functional, cell-based. In a few lines: as §1
The species entered for data set [4] is Bos taurus. The experiment in a line: Displacement of [3H]cholchicine from bovine brain tubulin at 5 uM after 2 hrs by scintillation counting. For orientation: In a radioligand displacement assay an active substance lowers the binding of a labelled ligand.
For data set [5], the species on record is Bos taurus. The data set can be described thus: Inhibition of bovine brain tubulin polymerization at 5 uM measured every 30 sec for 30 mins by turbidimetric assay.
The nature of data set [6]: Growth inhibition of human KB-7d cells after 72 hrs by methylene blue assay. The format is functional, cell-based. Conditions: KB7D. The gist of the method: (§2)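 Resistant KB sublines were maintained in extra drug: KB-Vin10 in 10 nM vincristine, KB-S15 in 50 nM paclitaxel, KB-7D in 7 μM VP16. Cells were kept drug-free for 3 days before harvest. Seeded at 8000−20000 cells/mL/well and exposed 72 h. Read by methylene blue, A595 after N-lauroylsarcosine extraction. Means and standard errors of ≥3 experiments in duplicate.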

Data set [7] concerns HUVEC. The experiment in a line: Cytotoxicity against HUVEC assessed as reduction in cell viability at 15 to 120 uM. The format is cell-based. As to conditions: human.
The nature of data set [8]: Growth inhibition of human KB-VIN10 cells after 72 hrs by methylene blue assay. It counts as functional, cell-based. As to conditions: KB-VIN10, 72 h. The gist of the method:
as §2

Data set [9] concerns HUVEC. The data set can be described thus: Antiangiogenic activity in HUVEC assessed as inhibition of capillary tube formation after 4 hrs by Matrigel matrix assay. It counts as functional, cell-based. As to conditions: Homo sapiens. In a few lines:
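HUVECs seeded at 2 × 10^4 cells/well on Matrigel in M199 with 20% FBS and 20 ng/mL VEGF. Capillaries formed over 4 h before test compound or DMSO vehicle was added. Imaged at addition and 4 h later. Capillary tube networks counted manually under a microscope at 100×, expressed relative to vehicle control. Mean ± SD of three separate experiments.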

Data set [10] is described as follows: (§3) Inhibition of bovine brain tubulin polymerization measured every 30 sec for 30 mins by turbidimetric assay. Details: species or system Bos taurus.
For data set [11], the species on record is Bos taurus. The data set is described as §3.
Data set [12] is described as follows: Growth inhibition of human KB-S15 cells after 72 hrs by methylene blue assay. It counts as functional, cell-based. Conditions: KB-S15, 72 h. In a few lines:
as §2

The species entered for data set [13] is Bos taurus. The experiment in a line: Displacement of [3H]cholchicine from bovine brain tubulin at 1 uM after 2 hrs by scintillation counting.
For data set [14], the species on record is Bos taurus. The experiment in a line: Displacement of [3H]cholchicine from bovine brain tubulin after 2 hrs by scintillation counting. The gist of the method:
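Scintillation proximity assay: 0.08 μM [3H]colchicine plus test compound and 0.5 μg biotin-labeled tubulin in 80 mM PIPES pH 6.8, 1 mM EGTA, 10% glycerol, 1 mM MgCl2, 1 mM GTP, 2 h at 37 °C. Streptavidin SPA beads (80 μg) then added and counts read directly by scintillation counter.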

Take `COc1cc(-c2ccc3c(N)c(OC)ccc3n2)cc(OC)c1OC`: the IC50 in data set [1], in data set [2] and in [3] was greater than 5000 nM throughout.
For `COc1cc(C(=O)c2ccc3c(I)c(OC)ccc3n2)cc(OC)c1OC`, the figures for the IC50 in data set [1], in data set [2] and in data set [3] were 819 nM, 1090 nM and 451 nM, respectively.
The corresponding values for `COc1cc(C(=O)c2ccc3c(Br)c(OC)ccc3n2)cc(OC)c1OC` are 167 nM, 195 nM and 108 nM.
In the case of `COc1cc(C(=O)c2ccc3c(O)c(OC)ccc3n2)cc(OC)c1OC`, the inhibition (in general, the change of the read-out against control, counted positive when it falls) is 97% in [4], “Dose-dependent effect” in data set [11] and 91% in [13]. In addition, the IC50 (in general, the midpoint of a concentration-inhibition curve) in [1] turned out to be 4.5 nM; in [6], 9.2 nM; in data set [8], 5.8 nM; in data set [2] it was 3.1 nM; in [3], 2.8 nM; in data set [10], 1500 nM. Besides, the IC50 in data set [12] came out at 5.2 nM. Moreover, the inhibition entry in [5] is “Active”. Also, the Activity entry in data set [7] was “Non-toxic”; in data set [9], “Dose-dependent effect”.
Turning to `COc1cc([C@@H]2c3cc4c(cc3[C@@H](O[C@@H]3O[C@@H]5CO[C@@H](C)O[C@H]5[C@H](O)[C@H]3O)[C@H]3COC(=O)[C@H]23)OCO4)cc(OC)c1O` [ETOPOSIDE], the IC50 in [6] was 54000 nM; in data set [8] it was 23000 nM; in [12], 3500 nM.
Regarding `COc1cc(S(=O)(=O)c2ccc3c(N)c(OC)ccc3n2)cc(OC)c1OC`, the inhibition was 85% in data set [4], “Dose-dependent effect” in [14], “Dose-dependent effect” in data set [11] and 65% in data set [13]. Also, the IC50 in data set [1] is 4 nM; in [6], 2.4 nM; in data set [8], 2.8 nM; in data set [2] it was 16 nM; in data set [3] it was 18 nM; in data set [10], 2000 nM. For the same compound, the IC50 in [12] came out at 2.5 nM. The inhibition entry in [5] is “Active”.
Regarding `COc1cc2c(c(OC)c1OC)-c1ccc(OC)c(=O)cc1[C@@H](NC(C)=O)CC2` [COLCHICINE], the IC50 amounted to 19.2 nM in data set [1] and 16.2 nM in [2].
For the compound `COc1cc(C(=O)c2ccc3c(Cl)c(OC)ccc3n2)cc(OC)c1OC`, the IC50 in data set [1] was 60 nM; in data set [2], 51 nM; in data set [3], 45 nM.
In the case of `CC(=O)O[C@H]1C(=O)[C@@]2(C)[C@H]([C@H](OC(=O)c3ccccc3)[C@]3(O)C[C@H](OC(=O)[C@H](O)[C@@H](NC(=O)c4ccccc4)c4ccccc4)C(C)=C1C3(C)C)[C@]1(OC(C)=O)CO[C@@H]1C[C@@H]2O` [PACLITAXEL], the IC50 was 7.9 nM in data set [6], 16500 nM in data set [8] and 273 nM in [12].
`COc1cc(Oc2ccc3c(N)c(OC)ccc3n2)cc(OC)c1OC`: the inhibition worked out at 60% in data set [4] and 44% in data set [13]. The IC50 stood at 61 nM in data set [1]; 76.2 nM in data set [6]; 78.8 nM in [8]; 139 nM in data set [2]; 31 nM in data set [3]; 5800 nM in data set [10]. Further, the concentration for half-maximal inhibition (IC50) in data set [12] was 42.9 nM.
Regarding `COc1cc(Sc2ccc3c(N)c(OC)ccc3n2)cc(OC)c1OC`, the IC50 in [1] was 28 nM; in data set [2], 40 nM; in data set [3], 59 nM.
As for `CC[C@]1(O)C[C@H]2CN(CCc3c([nH]c4ccccc34)[C@@](C(=O)OC)(c3cc4c(cc3OC)N(C=O)[C@H]3[C@@](O)(C(=O)OC)[C@H](OC(C)=O)[C@]5(CC)C=CCN6CC[C@]43[C@@H]65)C2)C1` [VINCRISTINE], the IC50 in data set [6] amounted to 1.2 nM; in [8] it was 90.1 nM; in [12] it was 17.6 nM.
For the compound `COc1cc(Nc2ccc3c(N)c(OC)ccc3n2)cc(OC)c1OC`, the IC50 in data set [1], in data set [2] and in data set [3] was greater than 5000 nM throughout.
